# Assay results taken from paper PMC5099076 (Journal of medicinal chemistry, 2015).
# What was measured:
# [1] = biological target: T1, PIF pocket of PDK1 (Homo sapiens, UniProt O15530); assay: Fluorescence polarization; format: binding
# T1 sequence (O15530 1-556): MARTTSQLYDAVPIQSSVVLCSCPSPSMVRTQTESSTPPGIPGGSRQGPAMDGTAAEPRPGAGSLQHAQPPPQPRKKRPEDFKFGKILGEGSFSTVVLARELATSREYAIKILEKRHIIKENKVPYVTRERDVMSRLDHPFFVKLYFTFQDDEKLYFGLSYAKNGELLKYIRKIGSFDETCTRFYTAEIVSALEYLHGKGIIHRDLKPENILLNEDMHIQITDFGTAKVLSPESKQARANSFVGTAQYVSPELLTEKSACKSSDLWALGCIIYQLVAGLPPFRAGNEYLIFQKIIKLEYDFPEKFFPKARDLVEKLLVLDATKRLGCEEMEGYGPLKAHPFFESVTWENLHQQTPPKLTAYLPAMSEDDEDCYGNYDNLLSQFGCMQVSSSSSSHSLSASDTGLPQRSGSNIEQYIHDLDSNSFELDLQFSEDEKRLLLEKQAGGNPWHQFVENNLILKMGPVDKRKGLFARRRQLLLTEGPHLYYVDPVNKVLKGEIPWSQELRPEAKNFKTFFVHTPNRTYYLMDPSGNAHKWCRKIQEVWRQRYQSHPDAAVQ
# [2] = biological target: T2, PDK1 (Homo sapiens, UniProt O15530); format: biochemical; details: short peptide substrate, in vitro
# T2 sequence (O15530 1-556): T1 sequence (O15530 1-556)
# [3] = system: cruzain; assay: Cruzain assay; format: biochemical; details: unrelated enzyme, test for aggregation-based mechanism
# Method in brief: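 Test compound preincubated 5 min with 0.8 nM cruzain in 100 mM sodium acetate, pH 5.5, 5 mM DTT, with 0.01% Triton X-100 added where indicated. Reaction started with Z-FR-AMC; final 0.4 nM cruzain, 2.5 μM substrate, 0.5% DMSO. Fluorescence increase (ex 355/em 460 nm) recorded over 5 min. Run in duplicate; DMSO-only controls.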
# [4] = Dynamic light scattering; format: physicochemical; details: under assay conditions
# Method in brief: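 Concentrated DMSO stocks of test compound diluted in assay buffer to a final 3.2% DMSO. Light scattering read with a 55 mW laser at 826.6 nm, 100% laser power, detector at 90°. Single-point measurements reported.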
Compound,Binding to PDK1 (in words) ([1]; FP competitive binding assay),"LE (ligand efficiency) ([1]; binding energy (ΔG, kcal/mol) per non-hydrogen atom)",Maximal stimulation of PDK1 activity [2],Nonspecific inhibition of cruzain [3],Formation of colloidal aggregates [4]
O=C(O)C/C(=C/c1cccc(C(F)(F)F)c1)c1nc2ccccc2o1 [compound 2],negligible,,,,
Cc1ccc(OCCSc2nc3ccccc3n2CC(=O)O)c(C)c1 [compound 1],,0.25 kcal/mol per non-hydrogen atom,~ 1.8 fold,nor did either compound nonspecifically inhibit,Neither compound formed colloidal aggregates
O=P(O)(O)[C@H](NC[C@@H]1CCCc2ccccc21)c1ccc(F)cc1 [compound 3],,,~ 1.8 fold,nor did either compound nonspecifically inhibit,Neither compound formed colloidal aggregates
